The values that follow come from publication PMC4633019 (Journal of natural products, 2015).

The test system of data set [1] is P. falciparum plasmepsins (aspartyl protease activity of Pf extracts). The data set can be described thus: Plasmepsin protease assay with P. falciparum extract and FRET peptide substrate. The format is biochemical, Plasmodium falciparum. The note with it: freshly prepared P. falciparum extracts.
Data set [2] concerns Plasmodium falciparum (cp250, Dd2, HB3, 7G8, GB4 lines). The data set can be described thus: SYBR Green DNA-staining parasite viability assay. The format is cell-based. In a few lines: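 Infected RBCs (0.3% parasitemia, 2.5% hematocrit final) in culture medium received pin-transferred test compound. Incubated 72 h at 37 °C in humidified 5% CO2. Lysis buffer was then added (20 mM Tris-HCl, 10 mM EDTA, 0.16% saponin, 1.6% Triton-X, 10× SYBR Green I), followed by overnight incubation at 22–24 °C in the dark. Fluorescence was read at 485/535 nm. Controls: artemisinin and mefloquine as positive, DMSO as negative.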

The next data set deals with HEK293 cells. The data set is described as follows: Mammalian cell viability assay. In kind it is cell-based, human. The note with it: up to highest tested concentrations. In a few lines:
(§1)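 Viability was read with Cell TiterGlo reagent, used according to the manufacturer's instructions, in 1536-well format with a plate-imager read-out. The same procedure was applied to human RBCs.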

The next data set has as its system HepG2 cells. The data set can be described thus: Mammalian cell viability assay. In kind it is cell-based, human. The note with it: up to highest tested concentrations. In a few lines:
as §1

The test system of the next data set is Jurkat cells. Particulars: cited from earlier work.

Values after ≈ are worked out from the molar mass of the structure shown. Where a SMILES comes first, the peptide text is derived from it. [ ]: non-standard residue; d: D form. The star is where a group is joined. Sta = CC(C)C[C@H](N)[C@@H](O)CC(=O)O; Isovaleryl = CC(C)CC(=O)*

`CC(C)CC(=O)N[C@H](C(=O)N[C@H](C(=O)N[C@@H](CC(C)C)[C@@H](O)CC(=O)N[C@@H](C)C(=O)N[C@@H](CC(C)C)[C@@H](O)CC(=O)O)C(C)C)C(C)C` [pepstatin] (Isovaleryl-VV[Sta]A[Sta]-OH): the “inhibition of aspartyl protease (plasmepsin) activity (in words)” value in data set [1] is “potently inhibited”.

Consider `COCC(=O)N[C@@H](C(=O)N1NCCC[C@H]1C(=O)N[C@@H](Cc1ccccc1)[C@@H](O)[C@H](C)C(=O)NC1CNC(=O)NC1=O)[C@H](O)C(C)C` (stereo partly drawn) [Actinoramide F, actinoramide F], for which the “antimalarial activity (in words)” value in data set [2] is reported as “no antimalarial activity”.

Turning to `COCC(=O)N[C@@H](C(=O)N1NCCC[C@H]1C(=O)N[C@@H](Cc1ccccc1)[C@@H](O)[C@H](C)C(=O)N[C@@H]1CCN(C(N)=O)C1=O)[C@H](O)C(C)C` [25-epi-actinoramide A], the “toxicity to HEK293 cells (in words)” value in the data set on HEK293 cells is “no toxicity”. The “toxicity to HepG2 cells (in words)” value with HepG2 cells is reported as “no toxicity”.

With `COCC(=O)N[C@@H](C(=O)N1NCCC[C@H]1C(=O)N[C@@H](Cc1ccccc1)[C@@H](O)[C@H](C)C(=O)N[C@H]1CCN(C(N)=O)C1=O)[C@H](O)C(C)C` [actinoramide A], in the data set on HEK293 cells, the “toxicity to HEK293 cells (in words)” value is listed as “no toxicity”. In addition, the “toxicity to HepG2 cells (in words)” value in the data set with HepG2 cells is on record as “no toxicity”. Moreover, in the data set with Jurkat cells, the “EC50 (cytotoxicity)” value is on record as “≈ 60 μg/mL”.

On to `COCC(=O)N[C@@H](C(=O)N1N=CCC[C@H]1C(=O)N[C@@H](Cc1ccccc1)[C@@H](O)[C@H](C)C(=O)N[C@H]1CCN(C(N)=O)C1=O)[C@H](O)C(C)C` [actinoramide D], for which the “decrease in potency (vs actinoramide A)” value in data set [2] (depending on the parasite strain) is listed as 6–20 fold.

As for `COCC(=O)N[C@@H](C(=O)N1NCCC[C@H]1C(=O)N[C@@H](Cc1ccccc1)[C@@H](O)[C@H](C)C(=O)N[C@H]1CCC(=O)NC1=O)[C@H](O)C(C)C` [padanamide B, reference compound], in the data set with Jurkat cells, the “EC50 (cytotoxicity)” value was approximately 20 µg/mL (≈ 30.9 µM).
